Screening results (PubChem)
GPR7 antag = GPR7 receptor antagonists, primary screen, cell-based, fluorescence, single concentration. Neuropeptides B/W receptor type 1 (Homo sapiens), P48145. GPR7-expressing cells, fluorescence antagonist assay. inhibition, % at 4.4 µM. 290,000 compounds, 1.1% hits; in the data active = inhibition above about 16%, passing the limit was not always enough;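 note: cells stimulated with the agonist NPW; 0% = agonist with vehicle and 100% = vehicle without agonist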
Target sequence (P48145 whole entry, looked up): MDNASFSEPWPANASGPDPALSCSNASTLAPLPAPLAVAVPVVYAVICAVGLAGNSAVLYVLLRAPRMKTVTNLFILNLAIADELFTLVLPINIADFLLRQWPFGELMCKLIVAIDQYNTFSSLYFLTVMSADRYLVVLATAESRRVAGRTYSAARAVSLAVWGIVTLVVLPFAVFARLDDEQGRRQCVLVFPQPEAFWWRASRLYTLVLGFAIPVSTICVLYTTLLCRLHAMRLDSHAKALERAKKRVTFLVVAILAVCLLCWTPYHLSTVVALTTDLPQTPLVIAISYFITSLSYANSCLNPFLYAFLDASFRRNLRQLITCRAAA
TRPML3 agonist = human TRPML3 channel agonists, primary screen, cell-based, HEK293 TRPML3-YFP, Fluo-8 calcium fluorescence, 3 µM. 100% = the carbachol control signal. 220,000 compounds, 0.29% hits. activation, % at 3 µM. AID 1448, 2008;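 active = activation above its plate's cutoff, the mean activation of the plate's test wells plus 3 SD, cut at about 12% in these data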;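 note: 0% = DMSO only wells and 100% = carbachol wells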
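Test system: HEK293 cells stably carrying human TRPML3-YFP; Doses: single dose, 3 µM final nominal compound, 0.3% DMSO final; Schedule: dye loading 1 h 37 °C then 30 min ambient, 125 s read; Technique: Fluo-8 calcium fluorescence; Benchmarks: high control carbachol 87 µM, low control DMSO.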
zfTRPN1 agonist = zebrafish TRPN1 channel agonists, primary screen, cell-based, HEK293, calcium fluorescence. AID 1424, 2008. activation, % at 3 µM. 220,000 compounds, 0.18% hits. transient receptor potential cation channel N1 (TRPN1/NompC), Danio rerio. HEK293 zebrafish TRPN1-YFP, Fluo-8 calcium fluorescence; 100% = response to 87 µM carbachol;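 active = activation above its plate's cutoff, the mean activation of test wells on that plate plus 3 SD, cut at about 19% in these data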;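 note: 0% = DMSO alone and 100% = 87 µM carbachol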
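Material: zebrafish TRPN1-YFP in HEK293 cells; Doses: single test compound dose, 3 µM nominal, 0.3% DMSO; Timing: dye loading 1 h at 37 °C, then 30 min room temperature; Technique: intracellular calcium fluorescence with Fluo-8; Benchmarks: high carbachol 87 µM, low DMSO alone.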
OX1R antag-1 = OX1R (HCRTR1) antagonists, primary screen, fluorescence, CHO/OX1R cells, Fluo-8 calcium, orexin A. Orexin/Hypocretin receptor type 1 (Homo sapiens), O43613. inhibition, % at 5 µM. 330,000 compounds, 0.43% hits. Fluo-8 calcium fluorescence;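 active = inhibition above its plate's threshold, mean inhibition of all tested compounds on the plate plus 3 SD, cut at about 37% in these data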;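 note: 0% = orexin A challenge wells and 100% = SB-334867-A antagonist wells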
CHO parental Ca = ATP-evoked calcium signal inhibitors, parental CHO, primary screen, counter-screen for OX1R antagonist project, cell-based, fluorescence, Fluo-8 calcium dye. parental CHO-K1, ATP-induced calcium, Fluo-8 fluorescence. 330,000 compounds, 0.63% hits. inhibition, % at 5.6 µM;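 active = inhibition above that plate's mean sample inhibition plus 3 SD, cut at about 26% in these data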;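 note: 0% = ATP-challenged DMSO wells and 100% = DMSO wells without ATP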
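Assay system: untransfected parental CHO cell line. Also added: ATP agonist challenge. Dosing: one dose, 5.6 µM nominal. Measured by: Fluo-8 fluorescence. Read-out: % inhibition. Benchmarks: ATP wells versus no-ATP DMSO wells. Repeats: no replicates.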
OX1R antag-2 = antagonists of human orexin 1 receptor (OX1R); AID 485270, 2010; inhibition, % at 6.6 µM; OX1R-expressing cells, FRET antagonist read-out; Orexin/Hypocretin receptor type 1 (Homo sapiens), O43613; 330,000 compounds, 1.8% hits; in the data active = inhibition mostly above about 38%, no sharp cut-off; inactive = mostly below about 40%;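 note: 0% = agonist challenge alone and 100% = reference antagonist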
OX1R HTRF confirm = OX1R (HCRTR1) antagonists, confirmation, cell-based, HTRF; inhibition, % at 6.6 µM; 1,800 compounds, 49% hits; shares compounds with OX1R antag-2; OX1R-expressing cells, HTRF antagonist assay; AID 492964, 2010; in the data active = inhibition above about 55%;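 note: CHO cells expressing OX1R stimulated with orexin A at about EC80; 0% = agonist challenge alone and 100% = reference antagonist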
CHO-K1 HTRF = signal inhibition in parental CHO-K1 cells, counter-screen for OX1R antagonist project, cell-based, HTRF | AID 493232, 2011 | 1,800 compounds, 48% hits | inhibition, % at 6.6 µM | HTRF counterscreen | shares compounds with OX1R antag-2; in the data active = inhibition above about 17%;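 note: 0% = agonist challenge with vehicle and 100% = vehicle alone without agonist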
The depositor's hits bear a star; . = no result shown. This is a sample that favours compounds with a hit; in the whole collection about 3.2% have one here.

SMILES | GPR7 antag | TRPML3 agonist | zfTRPN1 agonist | OX1R antag-1 | CHO parental Ca | OX1R antag-2 | OX1R HTRF confirm | CHO-K1 HTRF
OCC(Cc1ccccc1)Nc1c2ccccc2nc2ccccc12 (stereo unspecified) | -8 | 1 | 2 | 22 | -20 | 88* | 72* | 17*
CC1Cc2ccccc2N1C(=O)CCS(=O)(=O)c1cccc2nonc12 (stereo unspecified) | -5 | 0 | 0 | -12 | -20 | 85* | 53 | 23*
N=C1C(c2ccccc2)=C(O)CN1CCCO | -11 | 0 | 0 | -2 | -2 | 3 | . | .
CC1Cc2ccccc2N1C(=O)CN1C(=O)NC2(CCCCC2)C1=O (stereo unspecified) | . | . | . | -25 | -8 | 1 | . | .
CCN(CCCNC(=O)CN1C(=O)COc2ccc(S(=O)(=O)N3CCC(C)CC3)cc21)Cc1ccccc1 | 0 | . | . | -29 | -20 | 13 | . | .
Cc1sc(NC(=O)c2cccc(N3C(=O)CCC3=O)c2)nc1-c1ccccc1 | . | . | . | -7 | 6 | 30 | . | .
Nc1cc(S(=O)(=O)C(F)(F)F)ccc1C(=O)O | -13 | 1 | -1 | 1 | 1 | 7 | . | .
CCN1CCCC1CN(Cc1cc2ccc(C)cc2[nH]c1=O)C(=S)Nc1cccc(OC)c1 (stereo unspecified) | 12 | 1 | 1 | -21 | -15 | 12 | . | .
O=[N+]([O-])c1ccc(N2CCCCC2)s1 | -6 | 1 | 1 | -4 | -13 | 101* | 39 | 70*
Cc1ccc2c(c1)C(=O)c1c(C(=O)O)cccc1-2 | -9 | 0 | 0 | -15 | -3 | 25 | . | .
Cc1ccc(OCC(=O)Nc2ccc(N3CCN(C(=O)c4ccco4)CC3)cc2)cc1C | 2 | 1 | 4 | -9 | 5 | 11 | . | .
O=C(Nc1cccc(-c2nnc(-c3ccccc3)o2)c1)c1ccc(Br)o1 | -7 | 1 | 0 | 31 | -11 | 87* | 52 | 10
O=C(CCNS(=O)(=O)c1cccc2nsnc12)N1CCN(c2ccccn2)CC1 | 1 | 0 | -1 | -20 | -18 | 127* | 48 | 23*
O=C1c2ccccc2CN1CCSC(=S)N1CCOCC1 | 0 | 0 | 0 | -6 | 10 | 13 | . | .
COc1cc(/C=N/Nc2nncn2N)ccc1OCc1c(C)no[n+]1[O-] | 11 | -1 | -1 | -22 | -7 | 89* | 19 | 18*
NC(=O)c1c(NC(=O)c2ccccc2)sc2c1CCC2 | 2 | . | . | 14 | -20 | 89* | 84* | 3
S=C(NCc1ccncc1)Nc1cccc(Cl)c1 | -12 | 1 | 1 | -3 | -9 | 5 | . | .
